# Source: article PMC9868102 (Cell chemical biology, 2023)
# Entries after “also recorded” stand apart in the source; their conditions may differ.
# T1: human TG2 (Homo sapiens, UniProt P21980)
# T1 sequence (P21980 1-687): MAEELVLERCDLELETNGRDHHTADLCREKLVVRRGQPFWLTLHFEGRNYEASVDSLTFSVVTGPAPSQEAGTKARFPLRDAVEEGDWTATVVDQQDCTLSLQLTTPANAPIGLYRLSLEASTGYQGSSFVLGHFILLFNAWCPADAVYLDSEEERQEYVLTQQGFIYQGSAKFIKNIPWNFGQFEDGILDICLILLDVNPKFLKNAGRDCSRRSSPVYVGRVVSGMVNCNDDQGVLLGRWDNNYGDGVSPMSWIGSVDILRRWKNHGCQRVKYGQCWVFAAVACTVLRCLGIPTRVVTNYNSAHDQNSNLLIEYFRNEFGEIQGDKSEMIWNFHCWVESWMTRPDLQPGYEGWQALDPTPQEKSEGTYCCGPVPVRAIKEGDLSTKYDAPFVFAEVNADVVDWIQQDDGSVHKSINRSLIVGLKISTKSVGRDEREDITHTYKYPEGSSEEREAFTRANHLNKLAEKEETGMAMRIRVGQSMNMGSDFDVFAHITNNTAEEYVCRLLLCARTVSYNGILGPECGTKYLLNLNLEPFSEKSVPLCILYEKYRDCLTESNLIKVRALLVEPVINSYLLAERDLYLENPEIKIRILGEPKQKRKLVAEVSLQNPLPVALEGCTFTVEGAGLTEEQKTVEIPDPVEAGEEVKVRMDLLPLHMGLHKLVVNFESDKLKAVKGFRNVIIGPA
# T2: TG2 derivative lacking the C-terminal β-barrel domain (Homo sapiens, UniProt P21980)
# T2 sequence (P21980 1-586): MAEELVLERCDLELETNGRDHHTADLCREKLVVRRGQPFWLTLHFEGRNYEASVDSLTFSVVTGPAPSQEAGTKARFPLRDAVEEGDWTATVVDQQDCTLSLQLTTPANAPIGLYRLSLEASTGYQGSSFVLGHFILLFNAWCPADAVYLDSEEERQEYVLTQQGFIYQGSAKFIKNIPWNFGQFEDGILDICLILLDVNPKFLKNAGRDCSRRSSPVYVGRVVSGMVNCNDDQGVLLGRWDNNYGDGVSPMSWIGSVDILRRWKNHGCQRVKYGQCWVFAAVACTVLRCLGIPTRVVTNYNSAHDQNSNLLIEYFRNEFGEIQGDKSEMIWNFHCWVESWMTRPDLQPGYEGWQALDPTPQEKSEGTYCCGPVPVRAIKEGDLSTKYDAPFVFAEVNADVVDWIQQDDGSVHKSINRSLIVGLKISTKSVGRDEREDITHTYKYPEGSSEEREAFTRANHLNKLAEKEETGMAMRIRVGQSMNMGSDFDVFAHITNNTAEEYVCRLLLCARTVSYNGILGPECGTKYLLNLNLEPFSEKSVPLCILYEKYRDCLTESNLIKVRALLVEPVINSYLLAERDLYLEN
# T3: TG2 derivative harboring the N-terminal and catalytic domains but lacking both β-barrel domains (Homo sapiens, UniProt P21980)
# T3 sequence (P21980 1-460): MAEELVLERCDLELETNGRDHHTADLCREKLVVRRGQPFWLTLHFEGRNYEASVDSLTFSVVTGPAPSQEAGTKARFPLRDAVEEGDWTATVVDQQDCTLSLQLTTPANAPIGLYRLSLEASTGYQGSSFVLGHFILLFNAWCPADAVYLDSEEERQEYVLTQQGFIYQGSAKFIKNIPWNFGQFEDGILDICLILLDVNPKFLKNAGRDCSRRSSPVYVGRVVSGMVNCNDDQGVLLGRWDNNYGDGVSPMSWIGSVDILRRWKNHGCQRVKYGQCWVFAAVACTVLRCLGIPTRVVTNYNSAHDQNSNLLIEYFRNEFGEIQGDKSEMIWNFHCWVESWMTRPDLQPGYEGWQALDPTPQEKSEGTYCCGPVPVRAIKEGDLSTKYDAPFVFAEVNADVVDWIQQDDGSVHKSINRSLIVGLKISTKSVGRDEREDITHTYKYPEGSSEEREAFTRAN
# B1: TRX: recombinant human thioredoxin (protein, UniProt P10599 2-105, looked up)
# Thioredoxin: VKQIESKTAFQEALDAAGDKLVVVDFSATWCGPCKMIKPFFHSLSEKYSNVIFLEVDVDDCQDVASECEVKCMPTFQFFKKGQKVGEFSGANKEKLEATINELV
# B2: RAP: potent endogenous antagonist of α2M binding to LRP-1, receptor associated protein (protein, UniProt P30533 35-357, looked up)
# Alpha-2-macroglobulin …: YSREKNQPKPSPKRESGEEFRMEKLNQLWEKAQRLHLPPVRLAELHADLKIQERDELAWKKLKLDGLDEDGEKEARLIRNLNVILAKYGLDGKKDARQVTSNSLSGTQEDGLDDPRLEKLWHKAKTSGKFSGEELDKLWREFLHHKEKVHEYNVLLETLSRTEEIHENVISPSDLSDIKGSVLHSRHTELKEKLRSINQGLDRLRRVSHQGYSTEAEFEEPRVIDLWDLAQSANLTDKELEAFREELKHFEAKIEKHNHYQKQLEIAHEKLRHAESVGDGERVSRSREKHALLEGRTKELGYTVKKHLQDLSGRISRARHNEL
# Key:
# [1] = molecular target: T1, human TG2; settings: nucleophilic substrate; cited from earlier work
# [2] = tested on: wild-type MEFs; assay: Labeling of wild-type MEFs by TG2 activity probes; format: cell-based, mouse; settings: for labeling/staining pattern: 1 μM HB230 (3 h) with 10 μM TRX, 5BP at 100 μM
# Procedure, shortened: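 MEFs were grown in DMEM and seeded on glass-bottom plates for 3 days. TG2-knockout controls were E14.5 MEFs immortalised with SV40 large T. Media were replaced, then probe was added with recombinant human TRX for the whole 3 h treatment. Cells were washed in HBSS, fixed in 2% PFA for 10 min at RT, and stained with DAPI. Imaging was confocal with a 63x oil objective; probe was read on the 647 nm channel.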
# [3] = tested on: clathrin mediated endocytosis / LRP-1 in NRK cells; assay: Inhibition of clathrin/LRP-1 mediated endocytosis of 33mer and α2M in NRK cells; format: cell-based, rat; settings: for inhibition of large endocytic puncta (33mer + α2M): 12.5 mM MβCD, 20 μM Dyno-4a, 25 μM Pitstop
# Procedure, shortened: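 Clathrin-endocytosis inhibitors used on NRK cells: MβCD 12.5 mM, Dyno-4a 20 μM, Pitstop 25 μM; Pitstop added 30 min before the other treatments. Then labelled α2M and Cy5-33mer for 1.5 h, HBSS washes, 2% PFA fix, DAPI, confocal for large double-labelled puncta.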
# [4] = tested on: 9022 cells (HLA-DQ2 homozygous B-cell line); assay: Cell surface presentation by HLA-DQ2 expressing 9022 B cells; format: cell-based, human; settings: 20 min prior to α2M and 33mer
# Procedure, shortened: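 EBV-immortalised HLA-DQ2-homozygous B cells in RPMI with 10% FBS and 1% PenStrep, pelleted, resuspended and left 20 min at 37 °C to adhere on poly-L-lysine-coated glass. Cy5-33mer, α2M and 100 nM recombinant human TG2 (E. coli, His6) added for 2.5 h. Anti-HLA-DQ2 (1:50) then Alexa 488 secondary, each 20 min on ice, fixed, DAPI, confocal. Cells with surface HLA-DQ2/Cy5 overlay scored; 2-4 frames of 3-6 replicates.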
# [5] = molecular target: T1, human TG2; settings: oxidant; without active site occupancy; cited from earlier work
# [6] = tested on: NRK cells; assay: Endocytosis of fluorescent α2M in NRK cells with TG2 inhibitors or substrates; format: cell-based, rat
# Procedure, shortened: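 Rat NRK cells kept in DMEM, split 1:4 to 1:10 every 2-4 days, and imaged as adherent cultures. Small-molecule inhibitors go on 30 min ahead of other additions. Recombinant α2M is purified from culture supernatant by zinc-affinity chromatography and then SEC. After 1.5 h, cells are washed 3× in HBSS, fixed in 2% PFA/PBS for 10 min at RT, DAPI-stained, and imaged by confocal microscopy under low light.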
# [7] = molecular target: T2, TG2 derivative lacking the C-terminal β-barrel domain; assay: Kinetics of truncated TG2 lacking the C-terminal β-barrel domain; format: biochemical; settings: pH 7.2, 25 °C, triplicate
# Procedure, shortened: (§1)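 Truncated human TG2 constructs with N-terminal His tags (residues 1-586 lacking β2; residues 1-460 lacking β1 and β2) were expressed in Rosetta2 E. coli and purified by Ni, anion exchange and SEC. The assay was GDH-coupled: 200 mM MOPS pH 7.2, 5 mM CaCl2, 10 mM α-ketoglutarate, 18 U/mL GDH, 0.5 mM NADH and Ac-PQLPF-NH2. Reduced enzyme was at 1 μM final, ± Expi293F-expressed human α2M. NADH loss was read at 340 nm for 60 min at 25 °C. Rates came from linear slopes; triplicate.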
# [8] = molecular target: T1, human TG2; assay: TG2 steady-state kinetics of substrates, wild-type TG2 ± α2M and vs pH; format: biochemical; settings: for kcat: 200 mM MOPS pH 7.2, 5 mM CaCl2, 25 °C, 1 μM TG2, triplicate
# Procedure, shortened: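 His6-tagged human TG2 from E. coli BL21(DE3) was purified by Ni-NTA and anion exchange, reduced, and desalted into PBS. It was assayed at 1 μM final, ± recombinant human α2M (Expi293F-expressed), with GDH/α-ketoglutarate/NADH coupling in 200 mM MOPS pH 7.2 with 5 mM CaCl2. Substrate was Ac-PQLPF-NH2 unless otherwise specified. Absorbance at 340 nm was followed for 60 min at 25 °C. Steady-state rates came from linear progress-curve slopes; triplicate.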
# [9] = molecular target: T3, TG2 derivative harboring the N-terminal and catalytic domains but lacking both β-barrel domains; assay: Kinetics of truncated TG2 lacking both β-barrel domains; format: biochemical; settings: pH 7.2, 25 °C, triplicate
# Procedure, shortened: as §1
# [10] = tested on: TG2-knockout BMM; assay: Uptake by bone marrow derived macrophages from TG2-knockout mice; format: cell-based, mouse; settings: triplicates
# Procedure, shortened: (§2)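 Bone marrow from female C57BL6 or TG2-knockout mice, red cells removed, plated at 8x10^6 cells in RPMI/10% FBS with 20 ng/mL M-CSF. Fed on days 2 and 4, adherent cells harvested with 5 mM EDTA on day 5. Cy5-33mer uptake imaged by confocal; triplicates, mean ± SD.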
# [11] = tested on: wild-type BMDCs; assay: Uptake by BMDCs from wild-type mice; format: cell-based, mouse
# Procedure, shortened: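 Bone marrow flushed from tibia and femur of female C57BL6 or TG2-knockout mice, red cells removed. Cells seeded at 2x10^6 per 10-cm dish in RPMI/10% FBS with 10 ng/mL GM-CSF, fed on days 3 and 6, suspension cells harvested day 8. Probed with HB230 or Cy5-33mer; confocal, DAPI counterstain.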
# [12] = tested on: wild-type bone marrow derived macrophages (BMM); assay: Uptake by bone marrow derived macrophages from wild-type mice; format: cell-based, mouse; settings: ± α2M; triplicates
# Procedure, shortened: as §2
molecule,measurement,setting,value
"NCCCCCNC(=O)CCCC[C@@H]1SC[C@@H]2NC(=O)N[C@@H]21 [5-BP, 5-biotinamidopentylamine]",TG2 substrate activity in words,[1],relatively weak nucleophilic substrate
same,labeling/staining pattern,[2],"label bound to extracellular matrix proteins (e.g., fibronectin) in a predictably fibrous pattern"
same,labeling/staining pattern,[2]; listed as 5BP,fibrous incorporation pattern
O=C(N/N=C/c1cc(O)c(O)cc1O)c1cc2ccccc2cc1O [Dyno-4a],inhibition of large endocytic puncta (33mer + α2M),[3],strong inhibition of α2M and peptide colocalization as large endocytic puncta; also recorded: abrogate the appearance of large puncta
O=C1NC(=NS(=O)(=O)c2cccc3ccccc23)S/C1=C\c1ccc(Br)cc1 [Pitstop-2],effect of Pitstop on cell surface 33mer,[4],dose-dependent reduction of cell-surface 33mer labeling
same,inhibition of large endocytic puncta (33mer + α2M),[3],strong inhibition of α2M and peptide colocalization as large endocytic puncta
same,inhibition of large endocytic puncta (33mer + α2M),[3]; listed as Pitstop,abrogate the appearance of large puncta
"NCCSSCCN [cystamine, reference compound]",TG2 inactivation mechanism in words,[5],inactivates TG2 by promoting C370-C371 disulfide bond formation
same,effect on α2M internalization (large puncta),"[6]; fluorescent α2M 100 μg/mL, CK805 10 μM, cystamine 100 μM",unable to promote rapid internalization of fluorescent α2M; also recorded: do not yield the larger puncta at saturating concentrations
AC-PQLPF-NH2,kcat,[7]; absence of α2M,0.15 ± 0.017 s⁻¹
same,kcat,[7]; presence of α2M,0.13 ± 0.017 s⁻¹
same,kcat,[8]; absence of α2M,0.583 ± 0.017 s⁻¹
same,kcat,[8]; presence of α2M,0.483 ± 0.017 s⁻¹
same,kcat,[9]; absence of α2M,0.12 ± 0.0033 s⁻¹
same,kcat,[9]; presence of α2M,0.12 ± 0.005 s⁻¹
H-LQLQPFPQPQLPYPQPQLPYPQPQLPYPQPQPF-Rink resin [SulfoCy5-native-33mer],uptake by TG2-knockout BMM,[10],do not internalize 33mer
same,uptake by wild-type BMDCs,[11],take up HB230 and 33mer
same,uptake by wild-type BMM,[12],"robustly internalized the 33mer in the presence, but not absence, of α2M"
TG2: recombinant human transglutaminase 2,pH-dependence of TG2 catalytic activity,"[8]; deamidation of Ac-PQLPF-NH2, pH 4.2-7.2, steady-state, triplicates",preserved upon acidification until at least pH 5
fibronectin,endocytosis of fibronectin / effect on α2M puncta,"[6]; 100 μg/mL fluorescent α2M, increasing exogenous fibronectin",dose-dependence increase in the abundance of large but not small puncta; also recorded: endocytosis of extracellular fibronectin via this pathway
methyl-β-cyclodextrin [MβCD],inhibition of large endocytic puncta (33mer + α2M),[3],strong inhibition of α2M and peptide colocalization as large endocytic puncta; also recorded: abrogate the appearance of large puncta
B1,dependence of probe labeling on TRX,[2]; TRX added for duration of HB230 treatment,strongly dependent
B2,inhibition of large 33mer-containing puncta by LRP-1 antagonist,[3]; RAP prior to Cy5-33mer and α2M,inhibits the formation of large 33mer-containing puncta; also recorded: fully ablated the formation of large puncta
